Among the data in ChEMBL document CHEMBL1150832, “Phenylnaphthalene compounds from the subterranean part of Vitex rotundifolia and their antibacterial activity against methicillin-resistant Staphylococcus aureus” (2001) are Activity values, retold here.

Activity calls are given as the source filed them. The rule behind the calls is not given here.

In the assay the test system is Staphylococcus aureus. Briefly: Antimicrobial activity against methicillin-sensitive Staphylococcus aureus ATCC 6538 at 100 ug after 20 hrs by agar plate diffusion assay. It is filed as functional, organism-based. The method, boiled down: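 Agar disk diffusion. Cells were grown on Mueller-Hinton agar at 37 °C for 24 h, resuspended in Mueller-Hinton broth to 108 CFU/mL and incubated again. They were then diluted to 105 CFU/mL and used to inoculate Mueller-Hinton agar plates. 6 mm disks loaded with 100 µg compound were placed on the plates and incubated 20 h at 37 °C. Inhibition zones >10 mm were scored positive.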

Turning to `COc1cc(-c2c(O)c(C=O)cc3cc(OC)c(O)cc23)ccc1O`, the result was inactive.

For `COc1cc(C[C@@H](CO)[C@H](CO)Cc2ccc(O)c(OC)c2)ccc1O`, the result was inactive.

Turning to `COc1cc2cc3c(c(-c4ccc(OC)c(OC)c4)c2cc1O)COC3=O`, the outcome was inactive.

Consider `COc1ccc(-c2c(O)c(C=O)cc3ccc(O)c(OC)c23)cc1OC`, for which the result was inactive.

In the case of `COc1ccc(-c2c3c(cc4ccc(O)c(OC)c24)C(=O)OC3)cc1OC`, the outcome was inactive.
